# ATG4B inhibitor: blocks human ATG4B protease cleavage of LC3 substrate; Q9Y4P1; inhibition, % at 8.33 µM; actives 0.51% (n = 340,000); AID 504462; ATG4B cleavage of LC3-PLA2, NBD-HPC fluorescence, 1 h; in the data active = inhibition above about 40%
# MBD2 inh: inhibitors of human MBD2 binding to methylated oligonucleotide; Q9UBB5; inhibition, % at 4.4 µM; TR-FRET; actives 0.31% (n = 370,000); in the data active = inhibition above about 13%
# rCAG RNA binder: binds r(CAG) RNA repeats. r(CAG) RNA repeat, TO-PRO-1 dye displacement fluorescence. inhibition, % at 3 µM. actives 1.3% (n = 370,000);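 active = inhibition above the plate cutoff, the mean of all test compounds on that plate plus 3 SD, cut at about 35% in these data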;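 also: 0% = DMSO alone and 100% = 100 µM mitoxantrone as full dye displacement; higher means more dye released from RNA so lower well fluorescence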
# CSN deneddyl inh: blocks human CSN-mediated cullin deneddylation; Q92905; Purified CSN, SCF-Nedd8-OG deneddylation, fluorescence polarization; inhibition, % at 12.5 µM; actives 0.38% (n = 360,000); AID 651999;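 active = pattern-corrected inhibition above about 35%, with an unprinted fluorescence ratio check between 0.5 and 1.5, limit read from the data, passing the limit was not always enough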;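 also: 0% = enzyme with substrate and 100% = substrate without enzyme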
#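 Material: purified human Csn5 enzyme expressed in HEK293T cells / Medium: Tris buffer pH 7.5, NaCl, DTT, Tween-20, trehalose, ovalbumin / Compound dosing: 12.5 µM single point / Schedule: 90 min incubation of compound, enzyme and substrate at room temperature / Signal: fluorescence polarization of the substrate / Control set: no-enzyme wells high, enzyme-with-substrate wells low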
# LEDGF integ inh: blocks HIV-1 LEDGF/p75-dependent DNA integration. TR-FRET IN-LEDGF/p75 DNA integration, Eu/Cy5. inhibition, % at 3.7 µM. actives 0.64% (n = 370,000);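 active = inhibition above the screen-wide mean plus 3 SD, cut at about 13% in these data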;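 also: signal is the Cy5 over europium emission ratio at 671 and 618 nm; 0% = plate median of compound wells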
# UHRF1 MBD2 ctr: UHRF1 methyl-DNA binding inhibition. actives 0.75% (n = 370,000). UHRF1 binding to methylated oligo, TR-FRET. inhibition, % at 4.4 µM. AID 687016; in the data active = inhibition above about 21%;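 also: UHRF1 SRA domain binding a hemimethylated CpG hairpin DNA probe; 0% = median of test compound wells and 100% = reference inhibitor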
# Target sequence (Q96T88 whole entry, looked up, the tested form may be a part): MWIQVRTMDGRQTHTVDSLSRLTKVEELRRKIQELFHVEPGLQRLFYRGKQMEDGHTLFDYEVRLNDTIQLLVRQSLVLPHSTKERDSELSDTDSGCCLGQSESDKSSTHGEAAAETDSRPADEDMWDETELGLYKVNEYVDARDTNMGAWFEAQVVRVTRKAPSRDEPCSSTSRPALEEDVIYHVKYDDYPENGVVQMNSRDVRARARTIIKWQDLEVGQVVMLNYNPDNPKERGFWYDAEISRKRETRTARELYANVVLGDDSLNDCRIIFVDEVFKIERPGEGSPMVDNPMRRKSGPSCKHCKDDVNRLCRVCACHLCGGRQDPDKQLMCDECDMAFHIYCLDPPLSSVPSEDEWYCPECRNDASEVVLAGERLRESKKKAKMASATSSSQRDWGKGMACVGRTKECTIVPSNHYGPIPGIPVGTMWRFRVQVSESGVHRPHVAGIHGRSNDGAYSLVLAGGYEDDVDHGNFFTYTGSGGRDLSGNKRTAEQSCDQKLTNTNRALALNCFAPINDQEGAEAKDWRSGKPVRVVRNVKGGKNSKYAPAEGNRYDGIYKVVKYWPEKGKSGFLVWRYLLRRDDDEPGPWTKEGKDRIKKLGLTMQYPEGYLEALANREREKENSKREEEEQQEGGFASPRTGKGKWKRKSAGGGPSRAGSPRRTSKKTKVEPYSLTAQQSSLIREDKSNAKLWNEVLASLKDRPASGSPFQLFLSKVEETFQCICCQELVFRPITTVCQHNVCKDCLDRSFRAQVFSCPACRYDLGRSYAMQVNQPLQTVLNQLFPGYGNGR
# rCAG binder conf: r(CAG) RNA repeat binding, confirmation | shares compounds with rCAG RNA binder | AID 652065 | actives 70% (n = 4,300) | inhibition, % at 3 µM | TO-PRO-1 dye displacement fluorescence;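 active = inhibition above a per-plate cutoff, the mean inhibition of sample wells plus 3 SD, cut at about 35% in these data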;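 also: loss of TO-PRO-1 fluorescence as compound displaces dye from 1x1 AA loop RNA; 0% = DMSO only wells and 100% = 100 µM mitoxantrone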
# dCAG dye counter: DNA CAG dye complex inhibition counter-screen; actives 94% (n = 4,300); d(CAG) DNA oligo TO-PRO-1 dye displacement, fluorescence; shares compounds with rCAG RNA binder; inhibition, % at 3 µM;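 active = inhibition above its plate's cutoff, the mean test-well inhibition plus 3 SD, cut at about 4.8% in these data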;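 also: 0% = DNA dye mix with DMSO and 100% = 100 µM mitoxantrone; hits displace the dye from DNA and so lower well fluorescence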
# Active calls of the source: *; · = not tested or not shown; ! = a repeat was not active. Hits are enriched below; roughly 3.1% of the tested compounds scored in any of these assays.
SMILES,ATG4B inhibitor,MBD2 inh,rCAG RNA binder,CSN deneddyl inh,LEDGF integ inh,UHRF1 MBD2 ctr,rCAG binder conf,dCAG dye counter
CCc1nc(SCC(=O)Nc2cc(C)on2)c2c(=O)n(C)c(=O)n(C)c2n1,-5.2,0.6,1.1,0.8,-1.5,-1.4,·,·
CCCCn1c(O)c(/C=C/C=C/C=Nc2ccccc2)sc1=S,26.8,-3.6,40.0*,24.1,2.5,-5.5,32.5,18.0*
O=c1c2ccccc2nc(N/N=C/c2c(O)ccc3ccccc23)n1O,7.7,0.5,34.7*,1.1,-3.1,-3.2,71.1*,30.5*
Cc1ccc(OS(=O)(=O)c2ccccc2)c(/C=N/N=C2\NC(=O)C(C)S2)c1 (stereo unspecified),26.4,0.4,36.3*,-5.3,-3.3,-1.8,46.1*,12.8*
CCN1CCN(Cc2ccc(NC(=O)c3cc(NC(=O)C4=NN(c5ccccc5)C(=O)C4)cc(OC)c3)cc2C(F)(F)F)CC1,4.8,-3.6,37.8*!,2.3,-11.1,-1.4,33.3,19.6*
COC(=O)c1cc(NS(=O)(=O)c2ccc(N3CCCCCC3)c([N+](=O)[O-])c2)cc(C(=O)OC)c1,-19.7,1.8,38.8*,1.9,0.2,1.9,60.1*,19.7*
CCn1c2ccccc2c2cc(NC(=O)COC(=O)c3ccc(NC(=O)CC#N)cc3)ccc21,-13.8,6.8,46.7*,43.0*,0.1,4.7,34.6*,21.3*
Cc1ccc2nc(N/C(=N/S(=O)(=O)c3ccc(F)cc3F)c3ccccc3)sc2c1,35.3,10.7,45.9*,0.5,-1.7,1.0,47.7*,14.5*
COc1ccc(S(=O)(=O)C(C#N)c2nc3ccccc3nc2N2CCCC(C)C2)cc1 (stereo unspecified),7.8,-4.0,67.8*,-0.7,4.9,-13.2,68.4*,34.7*
O=C(Nc1ccc(S(=O)(=O)Nc2nccs2)cc1)c1nn(-c2ccc(F)cc2)ccc1=O,-6.3,3.6,46.4*,2.8,1.7,3.6,44.6*,19.8*
Cc1nc(NC(=O)/C=C/c2ccco2)sc1C,-0.9,-6.3,4.0,-3.0,3.6,-1.5,·,·
CCOc1ccccc1NC(=O)CSc1nc2nc(-c3cccs3)cc(C(F)(F)F)c2c(=O)[nH]1,27.7,5.9,69.7*,4.1,-10.2,4.5,79.0*,48.5*
Cc1cc(C)cc(N(CC(=O)NC2CCC(C)CC2)S(=O)(=O)c2ccc(C(C)(C)C)cc2)c1 (stereo unspecified),·,-2.5,-0.1,·,0.1,-3.4,·,·
CN(CCc1ccccc1)C(=O)c1ccc2c(c1)ncn2C1CCCCC1,·,4.2,2.3,·,-4.3,0.3,·,·
CCCCCN(CCCCC)C(=O)C(CCC(=O)O)NC(=O)c1ccc(Cl)c(Cl)c1 (stereo unspecified),5.8,-6.0,53.7*,2.7,-1.7,-0.5,51.6*,11.5*
CCc1ccc(OC2(C)CCN(Cc3ccc4c(c3)OCCO4)C2)cc1 (stereo unspecified),·,-1.9,2.7,8.6,-2.9,-1.0,·,·
CCOC(=O)C1=C(C)N=c2s/c(=C\c3ccc(OCC(=O)O)cc3)c(=O)n2C1c1ccccc1 (stereo unspecified),2.4,1.2,74.7*,-2.4,2.4,-2.7,76.6*,34.9*
COC(=O)c1sc(N2C(=O)C(=O)/C(=C(/O)c3ccccc3)C2c2ccco2)nc1C (stereo unspecified),-4.4,-0.4,37.5*,7.8,0.1,-1.9,31.2,6.3*
CCc1nnc(NC(=O)c2ccc(S(=O)(=O)N3CCCC(C)C3)cc2)s1 (stereo unspecified),-4.2,0.1,0.1,4.0,-4.3,-1.5,·,·
CCN(CC)C(=O)CC[C@H]1CC[C@]2(CCCN(C(=O)c3ccno3)C2)O1,·,1.8,0.6,·,-0.9,0.7,·,·
COc1cccc(Nc2nc(-c3sc(NC(=O)c4ccco4)nc3C)cs2)c1,-6.7,-6.0,36.6*,8.2,-1.5,-3.3,29.6,16.6*
Cc1sc2ncnc(SCC(=O)N3CCN(C(=O)c4ccco4)CC3)c2c1C,4.4,·,·,-4.4,·,·,·,·
CCOC(=O)N1CCN(S(=O)(=O)c2ccc(C(=O)NNc3nc4c(C)cc(C)cc4s3)cc2)CC1,-4.2,7.1,68.9*,1.7,-3.6,-0.3,64.3*,24.6*
CC1=NN(c2ccccc2)C(=O)C1/C=C1\NC(=S)NC1=O (stereo unspecified),21.4,2.0,55.2*,34.4,4.8,-4.2,72.5*,35.8*
Fc1cccc2sc(Nc3nc4cc5c(cc4s3)OCCO5)nc12,-12.6,1.1,10.5,-6.8,0.8,1.7,·,·
SMILES,ATG4B inhibitor,MBD2 inh,rCAG RNA binder,CSN deneddyl inh,LEDGF integ inh,UHRF1 MBD2 ctr,rCAG binder conf,dCAG dye counter
CCC1=NN2C(=N)/C(=C\c3cccn3-c3ccc(Cl)cc3)C(=O)N=C2S1,12.1,2.7,7.2,3.9,-1.8,8.1,·,·
O=C(COc1ccc2c(-c3ccccc3)cc(=O)oc2c1)N[C@@H](Cc1c[nH]c2ccc(O)cc12)C(=O)O,-13.2,-3.6,36.7*,1.9,-0.3,0.3,39.2*,12.9*
O=C(Nc1cccc(C(=O)O)c1)/C(=C/c1ccccc1)NC(=O)c1cccc(Br)c1,-1.9,0.8,19.2,1.8,-0.7,1.3,·,·
CC(=O)c1cc(-c2cc(C(F)(F)F)cc(C(F)(F)F)c2)c(=O)n2c1CCC2,·,-5.1,-2.3,·,2.6,-2.7,·,·
COc1ccc(-c2csc(Nc3ccc(S(=O)(=O)Nc4cc(C)on4)cc3)n2)cc1,8.9,-1.9,73.2*,0.7,4.4,-0.2,72.2*,35.5*
Cc1ccc(Cl)cc1N1CCN(C(=O)CCC(=O)O)CC1,-17.2,1.0,1.9,0.4,-1.3,1.4,·,·
OC(c1cc(C(F)(F)F)nc2c(C(F)(F)F)cccc12)C1CCCCN1 (stereo unspecified),0.6,-3.1,19.2,1.8,4.7,-1.2,·,·
Cc1ccc(C)c(S(=O)(=O)N2CCCOC2CNC(=O)C(=O)NCc2ccco2)c1 (stereo unspecified),1.9,-3.8,2.6,-18.3,-0.4,1.2,·,·
O=C(NCc1ccccc1Cl)C1CCC(CNS(=O)(=O)c2cccc3cccnc23)CC1 (stereo unspecified),·,4.2,20.3,·,-0.1,4.7,·,·
COC(=O)[C@]12C[C@H](CC(=O)NCC3CCCCC3)C(=O)N(Cc3ccco3)C1=C[C@H](COCc1ccccc1)O[C@@H]2C,·,3.8,6.3,·,6.7,-2.0,·,·
Cc1csc(SCC(=O)Nc2cc(S(=O)(=O)N3CCCC3)ccc2Cl)n1,-11.3,1.2,3.6,2.2,-1.3,-0.2,·,·

# Screening results: PubChem, several laboratories
